Experimental data reported in ChEMBL document CHEMBL4765386, “Discovery of tertiary amide derivatives incorporating benzothiazole moiety as anti-gastric cancer agents in vitro via inhibiting tubulin polymerization and activating the Hippo signaling pathway” (Eur J Med Chem, 2020).
Activity calls are given as the source filed them. The rule behind the calls is not given here.

Key:
SGC-7901 [1] = assay: Activation of Hippo signaling pathway in human SGC-7901 cells assessed as decrease in c-MYC expression incubated for 48 hrs by Western blot analysis; format: cell-based; conditions: filed as activator, dose 20-60 nM
Method in brief: (§1)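 Western blot on gastric cancer cells exposed to compound or DMSO at 20, 40 and 60 nM for 48 h. Cells were lysed, then the denatured lysates were separated by SDS-PAGE and transferred to PVDF. Membranes were blocked and probed with primary and then secondary antibodies. Hippo pathway proteins were detected.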

MGC-803 [2] = assay: Activation of Hippo signaling pathway in human […] cells assessed as increase in MST1/2 phosphorylation at 20 to 60 nM incubated for 48 hrs by Western blot analysis; format: cell-based; conditions: filed as activator, dose 20-60 nM; method in brief: as §1
SGC-7901 [3] = assay: Inhibition of tubulin polymerization in human SGC-7901 cells assessed as decrease in microtubule formation at 20 to 60 nmol/L by DAPI staining based microscopic analysis; format: cell-based; conditions: dose 20-60 nmol/L
Method in brief: (§2)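 Cells cultured in RPMI-1640 with 10% FBS at 37 °C, 5% CO2, treated 48 h with 20, 40 and 60 nM; stained for β-tubulin (green) and nuclei (blue) and examined by microscopy.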

MGC-803 [4] = assay: Induction of cell cycle arrest in human MGC-803 cells assessed as downregulation of CDK1 at 20 to 60 nM incubated for 48 hrs by Western blot analysis; format: functional, cell-based; conditions: dose 20-60 nM
Method in brief: (§3)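 Cells grown in RPMI-1640 with 10% FBS, penicillin/streptomycin at 37 °C, 5% CO2. Exposure to 20, 40 or 60 nM for 48 h alongside DMSO control. Lysates denatured, resolved by SDS-PAGE, transferred to PVDF, blocked, then probed with primary and secondary antibodies.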

SGC-7901 [5] = assay: Inhibition of tubulin polymerization in human SGC-7901 cells assessed as increase in multiple nucleus formation at 20 to 60 nmol/L by DAPI staining based microscopic analysis; format: cell-based; conditions: dose 20-60 nmol/L; method in brief: as §2
MGC-803 [6] = assay: Activation of Hippo signaling pathway in human […] cells assessed as downregulation of YAP at 20 to 60 nM incubated for 48 hrs by Western blot analysis; format: cell-based; conditions: filed as activator, dose 20-60 nM; method in brief: as §1
MGC-803 [7] = assay: Induction of apoptosis in human MGC-803 cells assessed as downregulation of c-IAP1 at 20 to 60 nM incubated for 48 hrs by Western blot analysis; format: functional, cell-based; conditions: dose 20-60 nM
Method in brief: (§4)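 Western blot on MGC-803 and SGC-7901 cells given 20, 40 and 60 nM compound or DMSO for 48 h. Denatured lysates were run on SDS-PAGE and transferred to PVDF, then probed with primary and secondary antibodies to detect apoptosis-related proteins.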

SGC-7901 [8] = assay: Cytotoxicity against human SGC-7901 cells harboring SiYAP assessed as increase in cell viability at 20 to 60 nM incubated for 48 hrs by MTT assay; format: cell-based; conditions: sgc-7901, 48 h, 0.06 µM, dose 20-60 nM
MGC-803 [9] = assay: Induction of apoptosis in human MGC-803 cells assessed as upregulation of Bax at 20 to 60 nM incubated for 48 hrs by Western blot analysis; format: functional, cell-based; conditions: dose 20-60 nM; method in brief: as §4
HCT-116 = assay: Antiproliferative activity against human HCT-116 cells assessed as reduction in cell viability incubated for 48 hrs by MTT assay; format: functional, cell-based; conditions: HCT-116, 48 h
Method in brief: (§5)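 MTT assay. 5,000 cells per well in RPMI-1640 with 10% FBS and penicillin/streptomycin at 37 °C, 5% CO2. Compound added 24 h after seeding and left for 48 h. MTT was then added for 4 h at 37 °C, formazan dissolved in DMSO and absorbance read at 490 nm. IC50 calculated from three independent experiments.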

SGC-7901 [10] = assay: Induction of apoptosis in human SGC-7901 cells assessed as increase in caspase-3 cleavage at 20 to 60 nM incubated for 48 hrs by Western blot analysis; format: functional, cell-based; conditions: dose 20-60 nM; method in brief: as §3
MGC-803 [11] = assay: Inhibition of tubulin polymerization in human MGC-803 cells assessed as decrease in filamentous structure at 20 to 60 nmol/L by DAPI staining based microscopic analysis; format: cell-based; conditions: dose 20-60 nmol/L; method in brief: as §2
MGC-803 [12] = assay: Antiproliferative activity against human MGC-803 cells assessed as reduction in cell viability incubated for 48 hrs by MTT assay; format: functional, cell-based; conditions: MGC-803, 48 h
Method in brief: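 MTT assay. Compound added 24 h after seeding and left for 48 h. MTT was then added for 4 h at 37 °C, formazan dissolved in DMSO and absorbance read at 490 nm. IC50 calculated from three independent experiments.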

MGC-803 [13] = assay: Induction of apoptosis in human MGC-803 cells assessed as increase in caspase-9 cleavage at 20 to 60 nM incubated for 48 hrs by Western blot analysis; format: functional, cell-based; conditions: dose 20-60 nM; method in brief: as §4
SGC-7901 [14] = assay: Induction of apoptosis in human SGC-7901 cells assessed as early apoptotic cells at 40 nM incubated for 48 hrs by annexin V-FITC and PI staining based flow cytometry analysis (reference value: 1.4 %); format: functional
SGC-7901 [15] = assay: Induction of apoptosis in human SGC-7901 cells assessed as upregulation of DR5 at 20 to 60 nM incubated for 48 hrs by Western blot analysis; format: functional, cell-based; conditions: dose 20-60 nM; method in brief: as §3
MGC-803 [16] = assay: Antiproliferative activity against human MGC-803 cells assessed as reduction in cell viability at 60 nmol/L incubated for 48 hrs by MTT assay relative to control; format: functional
Method in brief: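 MTT viability in gastric cell lines grown in RPMI-1640 with 10% FBS at 37 °C, 5% CO2. Compound at 20, 40 and 60 nM for 48 h, starting 24 h after seeding 5,000 cells per well. MTT for 4 h, formazan dissolved in DMSO, absorbance at 490 nm. Inhibition expressed relative to control.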

MGC-803 [17] = assay: Induction of apoptosis in human MGC-803 cells assessed as upregulation of DR5 at 20 to 60 nM incubated for 48 hrs by Western blot analysis; format: functional, cell-based; conditions: dose 20-60 nM; method in brief: as §4
SGC-7901 [18] = assay: Induction of apoptosis in human SGC-7901 cells assessed as upregulation of Bak at 20 to 60 nM incubated for 48 hrs by Western blot analysis; format: functional, cell-based; conditions: dose 20-60 nM; method in brief: as §3
MGC-803 [19] = assay: Activation of Hippo signaling pathway in human […] cells assessed as decrease in Bcl-2 expression incubated for 48 hrs by Western blot analysis; format: cell-based; conditions: filed as activator, dose 20-60 nM; method in brief: as §1
SGC-7901 [20] = assay: Induction of apoptosis in human SGC-7901 cells assessed as downregulation of c-IAP2 at 20 to 60 nM incubated for 48 hrs by Western blot analysis; format: functional, cell-based; conditions: dose 20-60 nM; method in brief: as §3
SGC-7901 [21] = assay: Induction of apoptosis in human SGC-7901 cells assessed as late apoptotic cells at 60 nM incubated for 48 hrs by annexin V-FITC and PI staining based flow cytometry analysis (reference value: 2.4 %); format: functional
PC-3 = assay: Antiproliferative activity against human PC-3 cells assessed as reduction in cell viability incubated for 48 hrs by MTT assay; format: functional, cell-based; conditions: PC-3, 48 h; method in brief: as §5
SGC-7901 [22] = assay: Antiproliferative activity against human SGC-7901 cells assessed as reduction in cell viability incubated for 48 hrs by MTT assay; format: functional, cell-based; conditions: SGC-7901, 48 h; method in brief: as §5
MGC-803 [23] = assay: Induction of apoptosis in human MGC-803 cells assessed as early apoptotic cells at 60 nM incubated for 48 hrs by annexin V-FITC and PI staining based flow cytometry analysis (reference value: 2.9 %); format: functional
MGC-803 [24] = assay: Induction of apoptosis in human MGC-803 cells assessed as increase in PARP cleavage at 20 to 60 nM incubated for 48 hrs by Western blot analysis; format: functional, cell-based; conditions: dose 20-60 nM; method in brief: as §4
SGC-7901 [25] = assay: Induction of apoptosis in human SGC-7901 cells assessed as downregulation of c-IAP1 at 20 to 60 nM incubated for 48 hrs by Western blot analysis; format: functional, cell-based; conditions: dose 20-60 nM; method in brief: as §4

COc1ccc(CN(C(=O)CSc2nc3ccccc3s2)c2cc(OC)c(OC)c(OC)c2)cc1O
Activity (SGC-7901 [1]): Dose-dependent effect | Activity (MGC-803 [2]): Active | Activity (SGC-7901 [3]): Active | Activity (MGC-803 [4]): Active | Activity (SGC-7901 [5]): Active | Activity (MGC-803 [6]): Active | Activity (MGC-803 [7]): Active | Activity (SGC-7901 [8]): Non-Toxic | Activity (MGC-803 [9]): Active | IC50 (HCT-116): 182 nM | Activity (SGC-7901 [10]): Active | Activity (MGC-803 [11]): Active | IC50 (MGC-803 [12]): 35 nM | Activity (MGC-803 [13]): Active | Activity (SGC-7901 [14]): 9.5% | Activity (SGC-7901 [15]): Active | inhibition at 0.06 µM (MGC-803 [16]): 72% | Activity (MGC-803 [17]): Active | Activity (SGC-7901 [18]): Active | Activity (MGC-803 [19]): Dose-dependent effect | Activity (SGC-7901 [20]): Active | Activity (SGC-7901 [21]): 47.3% | IC50 (PC-3): 2110 nM | IC50 (SGC-7901 [22]): 49 nM | Activity (MGC-803 [23]): 43% | Activity (MGC-803 [24]): Active | Activity (SGC-7901 [25]): Active
